Results as given in paper PMC11954587 (JAC-Antimicrobial Resistance, 2025).
Entries after “also recorded” stand apart in the source; their conditions may differ. Like-named read-outs stand apart in the source and are kept apart here. Residues, ends and D or L forms follow the SMILES beside them.

Tests used:
P. aeruginosa strains = conditions: animal model, cited from earlier work
[1] = cited from earlier work
[2] = patients with bloodstream infections; cited from earlier work
K. pneumoniae = conditions: cited from earlier work
epithelial cells = conditions: in vitro; cited from earlier work
[3] = test system: multi-drug-resistant Gram-negative bacteria; format: in vivo, human; conditions: for Microbiology efficacy (TOC): test of cure visit, 14-days post treatment
How it was run: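 VAP was diagnosed by positive sputum culture of multi-drug-resistant Gram-negative bacteria plus clinical signs, laboratory tests and CT. Aerosol: 50 mg powder dissolved in 5 mL distilled water, given whole or split into two 25 mg doses, nebulized over 30 min by vibrating mesh device, combined with IV dosing. Outcomes were assessed at end of treatment and test of cure.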

[4] = Adverse events in VAP patients during polymyxin B treatment; format: in vivo, human
[5] = aerosolized delivery of CMS; cited from earlier work
[6] = four patients during polymyxin B treatment

## CC[C@H](C)CCCCC(=O)N[C@@H](CCN)C(=O)N[C@H](C(=O)N[C@@H](CCN)C(=O)N[C@H]1CCNC(=O)[C@H]([C@@H](C)O)NC(=O)[C@H](CCN)NC(=O)[C@H](CCN)NC(=O)[C@H](CC(C)C)NC(=O)[C@@H](Cc2ccccc2)NC(=O)[C@H](CCN)NC1=O)[C@@H](C)O [polymyxin B] (HELM PEPTIDE1{[CC[C@H](C)CCCCC(=O)[*:2]].[Dab].T.[Dab].[Dab].[Dab].[dF].L.[Dab].[Dab].T}$PEPTIDE1,PEPTIDE1,5:R3-11:R2$$$V2.0)
P. aeruginosa strains; aerosolized
  maximum ELF concentrations: 184.0 ± 35.1 mg/L
P. aeruginosa strains; at maximum ELF concentrations 184.0 ± 35.1 mg/L
  lung histopathology: reduced lung inflammation and preserved lung epithelial integrity
[1]; aerosol doses of 50 mg twice a day, VAP patients
  cure and improved rates: 95%
[1]; inhaled polymyxin B, pneumonia patients
  clinical outcome: favourable clinical outcome of cure and improvement
[2]
  elimination half-life: 12.5 ± 3.11 h
K. pneumoniae; aerosol 50 mg twice a day (with intravenous), P < 0.003
  eradication rate of K. pneumoniae: 92.1%
K. pneumoniae; intravenous treatment alone
  eradication rate of K. pneumoniae: 70.1%
Epithelial cells
  concentration that induced toxic metabolic response perturbations: 1000 µM
[3]; Patient 1, CRKP VAP, inhalation 25 mg + intravenous 50 mg q12h, 5 d
  Clinical outcome (EOT and TOC): improved
[3]; Patient 1, organism found
  Microbiology efficacy (TOC): CRKP
[3]; Patient 2
  Microbiology efficacy (TOC): negative
[3]; Patient 3, inhalation 25 mg + intravenous 75 mg q12h
  Note (sputum culture during treatment): CRKP and CRPA were negative after treatment for 6 days, then Serratia marcescens and Chryseobacterium meningosepticum showed positive
[3]; Patient 3
  Microbiology efficacy (TOC): CRKP and CRPA negative
[3]; Patient 4, CRE (E. cloacae) VAP, inhalation 25 mg + intravenous 75 mg q12h, 11 d
  Clinical outcome (EOT and TOC): improved
[3]; Patient 4
  Microbiology efficacy (TOC): negative
[3]; four VAP patients, aerosolized and intravenous polymyxin B
  clinical improvement or cure / alleviation of clinical symptoms (patients): Three of the patients exhibited alleviation of clinical symptoms; also recorded: three of them reaching clinical improvement or cure
[3]; four VAP patients, aerosolized and intravenous polymyxin B, sputum culture
  bacterial eradication (patients): All four patients achieved bacterial eradication
[4]; Patient 1, inhalation 25 mg + intravenous 50 mg q12h, 5 d
  Adverse events: none
[4]; Patient 2, inhalation 25 mg + intravenous 100 mg q12h, 5 d
  Adverse events: none
[4]; Patient 3, inhalation 25 then 50 mg + intravenous 75 mg q12h, 12 d
  Adverse events: hyperpigmentation
[4]; Patient 4, inhalation 25 mg + intravenous 75 mg q12h, 11 d
  Adverse events: hyperpigmentation
[4]; [6]
  nephrotoxicity: No cases of nephrotoxicity
  neurotoxicity: no reports of neurotoxicity
[4]; of four patients
  hyperpigmentation (number of patients): two patients
[4]; patients, combined aerosol and intravenous treatment
  chest CT imaging: recovery of chest CT imaging

## colistimethate [CMS]
[5]
  rate of clinical cure (OR): 1.61
  rate of microbiological eradication (OR): 1.37
